According to ChEMBL document CHEMBL1833870, “Deconstruction of the α4β2 nicotinic acetylcholine receptor positive allosteric modulator desformylflustrabromine” (J Med Chem, 2011):
Structures can show the parent of a compound that is named as a salt. Calls of active or inactive are those of the source. No cut-off for these calls is given here.

Legend:
[1] = target: T1, Neuronal acetylcholine receptor; alpha4/beta2 (Homo sapiens, UniProt P17787+P43681); assay: Agonist activity at human alpha4beta2 nACHR expressed in xenopus oocyte assessed as potentiation of acetylcholine-induced current by two electrode voltage clamp assay; assay type: functional
T1 sequence (P17787 whole entry, the tested form may be a part): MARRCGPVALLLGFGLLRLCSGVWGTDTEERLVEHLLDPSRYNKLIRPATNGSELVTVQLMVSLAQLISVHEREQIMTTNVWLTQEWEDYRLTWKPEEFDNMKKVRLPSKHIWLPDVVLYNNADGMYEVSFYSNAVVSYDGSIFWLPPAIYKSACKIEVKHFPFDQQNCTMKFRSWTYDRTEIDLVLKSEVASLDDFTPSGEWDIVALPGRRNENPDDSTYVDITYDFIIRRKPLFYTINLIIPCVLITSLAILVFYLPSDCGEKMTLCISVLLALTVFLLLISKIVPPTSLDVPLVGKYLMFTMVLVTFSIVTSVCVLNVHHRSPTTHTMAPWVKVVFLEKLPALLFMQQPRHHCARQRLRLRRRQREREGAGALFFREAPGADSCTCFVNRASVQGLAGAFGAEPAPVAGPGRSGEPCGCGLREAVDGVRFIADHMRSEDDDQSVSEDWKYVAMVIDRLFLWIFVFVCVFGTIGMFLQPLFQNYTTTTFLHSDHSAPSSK
T1 sequence (P43681 whole entry, the tested form may be a part): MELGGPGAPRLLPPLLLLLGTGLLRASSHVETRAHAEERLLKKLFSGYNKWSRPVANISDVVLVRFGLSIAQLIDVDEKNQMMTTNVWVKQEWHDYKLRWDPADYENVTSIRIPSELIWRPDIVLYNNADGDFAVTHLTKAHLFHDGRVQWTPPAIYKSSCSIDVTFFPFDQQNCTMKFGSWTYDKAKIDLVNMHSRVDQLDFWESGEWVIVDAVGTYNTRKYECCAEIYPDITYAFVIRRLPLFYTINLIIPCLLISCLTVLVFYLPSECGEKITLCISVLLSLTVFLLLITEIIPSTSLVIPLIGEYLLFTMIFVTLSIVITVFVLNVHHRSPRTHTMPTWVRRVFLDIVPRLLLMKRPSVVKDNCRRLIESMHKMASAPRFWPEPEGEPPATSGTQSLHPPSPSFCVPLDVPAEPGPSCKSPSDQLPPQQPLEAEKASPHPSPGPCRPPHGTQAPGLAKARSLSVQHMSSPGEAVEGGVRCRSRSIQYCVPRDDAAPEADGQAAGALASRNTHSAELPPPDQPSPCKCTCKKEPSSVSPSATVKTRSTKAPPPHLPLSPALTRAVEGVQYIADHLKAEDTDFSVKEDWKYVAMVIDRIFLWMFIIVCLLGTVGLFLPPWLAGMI
Method in brief: (§1)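 Human α4 and β2 cRNA injected into stage IV Xenopus oocytes (50 nL total at 0.2 ng/nL, subunit ratio as appropriate), then incubated 24–72 h at 19 °C. Two-electrode voltage clamp in a vertical flow chamber perfused with ND-96 (pH 7.4) at 20 mL/min. Compound in ND-96 was co-applied with ACh, and the enhancement of current was measured. Concentration–response curves were fit by non-linear regression.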

[2] = target: Neuronal acetylcholine receptor subunit alpha-7 (Homo sapiens, UniProt P36544); assay: Antagonist activity at human alpha7 nAChR expressed in xenopus oocyte assessed as inhibition of acetylcholine-induced current by two-electrode voltage clamp assay; assay type: functional
Sequence of Neuronal acetylcholine receptor subunit alpha-7 (P36544 whole entry, the tested form may be a part): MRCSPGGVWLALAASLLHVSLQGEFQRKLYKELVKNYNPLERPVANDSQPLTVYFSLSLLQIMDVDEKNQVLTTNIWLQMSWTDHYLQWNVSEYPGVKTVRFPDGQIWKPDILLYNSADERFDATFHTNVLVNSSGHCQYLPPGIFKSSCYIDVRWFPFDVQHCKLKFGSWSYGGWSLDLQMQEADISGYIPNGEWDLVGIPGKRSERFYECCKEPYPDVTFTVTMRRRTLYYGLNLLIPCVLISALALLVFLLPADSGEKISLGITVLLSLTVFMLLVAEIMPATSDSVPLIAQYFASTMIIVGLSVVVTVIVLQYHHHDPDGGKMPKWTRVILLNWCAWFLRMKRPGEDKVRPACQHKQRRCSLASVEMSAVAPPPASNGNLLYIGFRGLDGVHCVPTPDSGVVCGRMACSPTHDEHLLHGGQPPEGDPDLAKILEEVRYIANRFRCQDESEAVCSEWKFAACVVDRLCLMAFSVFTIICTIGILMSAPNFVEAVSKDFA
Method in brief: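 Xenopus stage IV oocytes were injected with human α7 cRNA (50 nL, 0.2 ng/nL) and kept 24–72 h at 19 °C. Recording was by two-electrode voltage clamp with ND-96 perfusion (pH 7.4) at 20 mL/min. Compound dissolved in ND-96 was co-applied with ACh, and inhibition of the ACh response was read. Concentration–response data were fit by non-linear regression.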

[3] = target: T1, Neuronal acetylcholine receptor; alpha4/beta2; assay: Agonist activity at human alpha4beta2 nACHR expressed in xenopus oocyte assessed as potentiation of acetylcholine-induced current by two electrode voltage clamp assay relative to acetylcholine; assay type: functional; method in brief: as §1
[4] = species on record: Homo sapiens; assay: Selectivity ratio of IC50 for human alpha7 nAChR to IC50 for human alpha4beta2 nAChR

In the case of CCC(C)(C)c1[nH]c2cc(Br)ccc2c1CCNC, the EC50 ([1]; read-out: EC50) is reported as 0.1 µM, the EC50 ([1]; read-out: pEC50 (converted)) is reported as 0.138 µM and the EC50 [2] is reported as 25.7 µM. It also gave an Emax [3] of 290% and a Ratio IC50 [4] of 190.
Compound CNCCc1c(C(C)(C)C)[nH]c2ccccc12 has an EC50 ([1]; read-out: pEC50 (converted)) of 3.98 µM and an EC50 [2] of 4.79 µM.
For CCCc1[nH]c2ccccc2c1CCNC, the pEC50 [1] was “inactive” and the EC50 [2] was 44.7 µM.
With CCCc1[nH]c2cc(Br)ccc2c1CCNC the pEC50 [1] was “inactive” and the EC50 [2] was 20.9 µM.
For CCC(C)c1[nH]c2ccccc2c1CCNC (racemic), the pEC50 [1] was “inactive” and the EC50 [2] was 9.77 µM.
For C=CCc1[nH]c2cc(Br)ccc2c1CCNC, the pEC50 [1] was “inactive” and the EC50 [2] was 29.5 µM.
With CNCCc1c(C(C)C)[nH]c2ccccc12 the pEC50 [1] was “inactive”.
C=CC(C)(C)c1[nH]c2cc(Br)ccc2c1CCN gave an EC50 ([1]; read-out: pEC50 (converted)) of 0.513 µM and an EC50 [2] of 5.75 µM.
With CCC(C)(C)c1[nH]c2ccccc2c1CCNC the EC50 ([1]; read-out: EC50) was 1.22 µM, the EC50 ([1]; read-out: pEC50 (converted)) was 3.02 µM and the EC50 [2] was 20.4 µM. The Emax [3] was 260%.
In the case of C=CC(C)(C)c1[nH]c2cc(Br)ccc2c1CCNC [DESFORMYLFLUSTRABROMINE HYDROCHLORIDE], the EC50 ([1]; read-out: EC50) is reported as 0.32 µM, the EC50 ([1]; read-out: pEC50 (converted)) is reported as 0.331 µM and the EC50 [2] is reported as 1.86 µM.
C=CC(C)(C)c1[nH]c2ccccc2c1CCNC was tested, and the EC50 ([1]; read-out: EC50) was 6.77 µM, the EC50 ([1]; read-out: pEC50 (converted)) was 7.24 µM and the EC50 [2] was 7.76 µM. The Emax [3] was 250%.
With CNCCc1c[nH]c2cc(Br)ccc12 the pEC50 [1] was “inactive” and the EC50 [2] was 11 µM.
